Laboratory results as given in ChEMBL document CHEMBL1125911, “Synthesis and biological activity of new HMG-CoA reductase inhibitors. 3. Lactones of 6-phenoxy-3,5-dihydroxyhexanoic acids” (J Med Chem, 1991).

Columns and labels:
Oryctolagus cuniculus [1] = assay: Tested in vivo for hypocholesterolemic activity by measuring its ability to decrease serum total cholesterol, after oral administration of 10 mg/kg body wt. per day in normolipidemic NZW rabbits; format: functional
Summary of the method: (§1)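 NZW rabbits (n = 5 or 6) dosed orally daily for 10 days. Serum total cholesterol reported as % change versus control. For 20 mg/kg, that dose was given on days 11-20 after 10 mg/kg, with the value read on day 20. Error given as SEM.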

Canis familiaris [2] = assay: Tested in vivo for hypocholesterolemic activity by measuring its ability to decrease serum LDL-cholesterol, after oral administration of 25 mg/kg per day for 14 days in male Beagle dogs.; format: functional, Canis lupus familiaris
Summary of the method: (§2)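 Male beagle dogs (n = 4) given neat compound in gelatine capsules daily at 3:00 p.m.; controls received empty capsules. After an overnight fast, venous blood was drawn at 8:00 a.m. Serum lipoproteins were separated by ultracentrifugation (densities 1.006/1.063/1.21). LDL-cholesterol reported as % change versus control.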

Oryctolagus cuniculus [3] = assay: Tested in vivo for hypocholesterolemic activity by measuring its ability to decrease serum total cholesterol, after oral administration of 75 mg/kg body wt. per day in normolipidemic NZW rabbits; Very potent; format: functional, organism-based; parameters: dose 75 mg/kg, route oral
[4] = molecular target: T1, 3-hydroxy-3-methylglutaryl-coenzyme A reductase (Homo sapiens, UniProt P04035); assay: Inhibition of the incorporation of sodium [14C]acetate into cholesterol in HEP G2 cells.; format: functional, cell-based, HepG2
T1 sequence (P04035 whole entry): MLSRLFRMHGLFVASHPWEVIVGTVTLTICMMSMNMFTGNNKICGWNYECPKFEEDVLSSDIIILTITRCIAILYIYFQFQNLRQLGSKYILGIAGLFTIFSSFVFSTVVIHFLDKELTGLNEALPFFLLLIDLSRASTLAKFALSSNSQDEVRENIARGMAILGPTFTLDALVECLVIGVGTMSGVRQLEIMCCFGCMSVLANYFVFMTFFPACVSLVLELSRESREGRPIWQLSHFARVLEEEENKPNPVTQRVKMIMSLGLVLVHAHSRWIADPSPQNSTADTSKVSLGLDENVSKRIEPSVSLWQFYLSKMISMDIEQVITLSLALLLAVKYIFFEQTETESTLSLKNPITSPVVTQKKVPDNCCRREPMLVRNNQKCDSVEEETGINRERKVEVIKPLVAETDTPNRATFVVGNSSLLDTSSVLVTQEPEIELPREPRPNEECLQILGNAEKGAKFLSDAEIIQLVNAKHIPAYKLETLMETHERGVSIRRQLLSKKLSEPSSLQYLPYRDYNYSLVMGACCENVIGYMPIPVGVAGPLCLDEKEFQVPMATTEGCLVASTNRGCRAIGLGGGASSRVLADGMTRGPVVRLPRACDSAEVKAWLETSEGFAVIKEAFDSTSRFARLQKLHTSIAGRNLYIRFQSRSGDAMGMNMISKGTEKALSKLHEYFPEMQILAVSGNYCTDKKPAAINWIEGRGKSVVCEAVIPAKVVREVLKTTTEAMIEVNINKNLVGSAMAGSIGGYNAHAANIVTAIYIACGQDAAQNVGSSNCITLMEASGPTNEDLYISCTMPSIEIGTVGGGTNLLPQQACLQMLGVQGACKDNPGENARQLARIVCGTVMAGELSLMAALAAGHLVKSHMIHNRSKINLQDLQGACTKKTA

[5] = molecular target: T2, 3-hydroxy-3-methylglutaryl-coenzyme A reductase (Rattus norvegicus) (UniProt P51639); assay: (§3) Inhibition of HMG-CoA reductase compared to mevinolin.
T2 sequence (whole entry): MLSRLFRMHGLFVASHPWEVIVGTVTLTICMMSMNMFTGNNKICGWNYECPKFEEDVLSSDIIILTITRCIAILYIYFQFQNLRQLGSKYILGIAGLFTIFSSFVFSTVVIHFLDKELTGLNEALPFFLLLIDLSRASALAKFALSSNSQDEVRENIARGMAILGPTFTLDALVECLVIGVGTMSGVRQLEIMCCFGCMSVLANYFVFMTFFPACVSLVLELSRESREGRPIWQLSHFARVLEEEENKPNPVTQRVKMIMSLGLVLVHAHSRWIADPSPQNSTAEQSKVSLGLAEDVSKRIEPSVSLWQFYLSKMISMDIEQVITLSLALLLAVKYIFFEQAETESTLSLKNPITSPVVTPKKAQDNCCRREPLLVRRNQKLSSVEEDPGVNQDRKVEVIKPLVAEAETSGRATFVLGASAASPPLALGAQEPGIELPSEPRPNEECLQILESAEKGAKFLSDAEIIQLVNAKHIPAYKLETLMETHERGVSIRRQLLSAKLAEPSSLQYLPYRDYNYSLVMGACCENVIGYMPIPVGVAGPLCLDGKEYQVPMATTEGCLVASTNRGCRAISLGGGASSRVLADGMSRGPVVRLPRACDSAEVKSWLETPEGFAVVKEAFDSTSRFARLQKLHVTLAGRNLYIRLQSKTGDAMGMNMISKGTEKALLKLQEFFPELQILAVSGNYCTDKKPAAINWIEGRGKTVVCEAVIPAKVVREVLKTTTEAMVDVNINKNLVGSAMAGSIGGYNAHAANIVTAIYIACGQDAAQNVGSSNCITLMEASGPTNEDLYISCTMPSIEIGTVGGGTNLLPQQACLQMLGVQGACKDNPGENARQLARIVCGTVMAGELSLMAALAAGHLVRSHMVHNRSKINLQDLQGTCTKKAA
Summary of the method: (§4)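 Solubilized, partially purified rat liver HMG-CoA reductase. IC50 from four or five inhibitor concentrations. Relative potency compared IC50 with mevinolin (set to 100), corrected for molecular weight.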

[6] = molecular target: T3, 3-hydroxy-3-methylglutaryl-coenzyme A reductase (Homo sapiens) (UniProt P04035); assay: as §3; format: functional; summary of the method: as §4
T3 sequence (whole entry): T1 sequence (P04035 whole entry)

Canis familiaris [7] = assay: Tested in vivo for hypocholesterolemic activity by measuring its ability to decrease serum LDL-cholesterol, after oral administration of 10 mg/kg per day for 14 days in male Beagle dogs.; format: functional, Canis lupus familiaris; summary of the method: as §2
[8] = molecular target: T4, 3-hydroxy-3-methylglutaryl-coenzyme A reductase (Rattus norvegicus, UniProt P51639); assay: In vitro inhibition of HMG-CoA reductase in solubilized rat liver.
T4 sequence (P51639 whole entry): T2 sequence (whole entry)

Oryctolagus cuniculus [9] = assay: Tested in vivo for hypocholesterolemic activity by measuring its ability to decrease serum total cholesterol, after oral administration of 20 mg/kg body wt. per day in normolipidemic NZW rabbits; format: functional; summary of the method: as §1
Rattus norvegicus [10] = organism: Rattus norvegicus; assay: In vitro inhibition of microsomal lipid peroxidation; format: functional
Summary of the method: (§5)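 Rat liver microsomes in 50 mM Tris-HCl pH 7.4 with 100 mM KCl and 6.0 mM MgCl2, final protein 0.4 mg/mL. Peroxidation was started with ADP (2 mM)/FeCl3 (10 μM) plus an NADPH-regenerating system. Incubation 30 min at 37 °C with shaking. Thiobarbituric acid reactive substances were read at 535 nm.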

Sus scrofa [11] = organism: Sus scrofa; assay: In vitro inhibition of Cu2+ catalyzed LDL oxidation at 10e-5 M conc.; format: functional
Summary of the method: (§6)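 Porcine plasma LDL isolated by sequential ultracentrifugation (density 1.019-1.063 g/mL), dialysed against PBS pH 7.4, then diluted to 0.1 mg/mL protein. Preincubated 1 h at 37 °C under N2 with compound in ethanol. Oxidised with 5 μM Cu2+ for 2 h at 37 °C in air. Fluorescence read at ex 365/em 430 nm.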

Sus scrofa [12] = organism: Sus scrofa; assay: Compound was tested for inhibition of Cu2+ catalyzed LDL oxidation and the potency relative to terbufucine was determined; format: functional; summary of the method: as §6
Canis familiaris [13] = assay: Tested in vivo for hypocholesterolemic activity by measuring its ability to decrease serum LDL-cholesterol, after oral administration of 30 mg/kg per day for 14 days in male Beagle dogs.; format: functional, Canis lupus familiaris; summary of the method: as §2
Canis familiaris [14] = assay: Tested in vivo for hypocholesterolemic activity by measuring its ability to decrease serum LDL-cholesterol, after oral administration of 5 mg/kg per day for 14 days in male Beagle dogs.; format: functional, Canis lupus familiaris; summary of the method: as §2
Oryctolagus cuniculus [15] = assay: Tested in vivo for hypocholesterolemic activity by measuring its ability to decrease serum total cholesterol, after oral administration of 75 mg/kg body wt. per day in normolipidemic NZW rabbits; More potent than compound 73; format: functional, organism-based; parameters: dose 75 mg/kg, route oral
[16] = molecular target: T4, 3-hydroxy-3-methylglutaryl-coenzyme A reductase; assay: In vitro inhibition of solubilized HMG-CoA reductase in rat liver.
Oryctolagus cuniculus [17] = assay: Tested in vivo for hypocholesterolemic activity by measuring its ability to decrease serum total cholesterol, after oral administration of 75 mg/kg body wt. per day in normolipidemic NZW rabbits; Not significantly active; format: functional, organism-based; parameters: dose 75 mg/kg, route oral
Canis familiaris [18] = assay: Tested in vivo for hypocholesterolemic activity by measuring its ability to decrease serum LDL-cholesterol, after oral administration of 30 mg/kg per day for 21 days in male Beagle dogs.; format: functional, Canis lupus familiaris; summary of the method: as §2
Rattus norvegicus [19] = assay: In vivo inhibition of hepatic cholesterol de novo synthesis in rat after oral administration of 5 mg/kg dose; format: functional
Rattus norvegicus [20] = organism: Rattus norvegicus; assay: Potency relative to mevinolin was determined with respect to IC50. […]; format: functional
Canis familiaris [21] = assay: Tested in vivo for hypocholesterolemic activity by measuring its ability to decrease serum LDL-cholesterol, after oral administration of 10 mg/kg per day for 19 days in male Beagle dogs.
Rattus norvegicus [22] = organism: Rattus norvegicus; assay: In vitro inhibition of microsomal lipid peroxidation at 10e-5 M concentration; format: functional; summary of the method: as §5
Rattus norvegicus [23] = organism: Rattus norvegicus; assay: Compound was tested for inhibition of microsomal lipid peroxidation and the potency relative to terbufucine was determined; format: functional; summary of the method: as §5
Rattus norvegicus [24] = assay: Compound was tested for effect on serum LDL after oral administration of 100 mg/kg in male rats; format: functional
Summary of the method: (§7)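 Male HOE:WISKf (SPF 71) rats, initial body weight over 180 g, n = 10 per group, dosed once daily in the morning by gavage in polyethylene glycol 400 for 7 days; controls received vehicle. Fasted after last dose, bled retroorbitally 24 h later under mild ether. Liver and body weight recorded. Pooled group serum was ultracentrifuged into VLDL (<1.006), LDL (1.006-1.04) and HDL (1.04-1.21). Values are % change versus control.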

Rattus norvegicus [25] = assay: Compound was tested for effect on body weight after oral administration of 100 mg/kg in male rats.; format: functional; summary of the method: as §7
Rattus norvegicus [26] = assay: Compound was tested for effect on serum VLDL after oral administration of 100 mg/kg in male rats; format: functional; summary of the method: as §7
Rattus norvegicus [27] = assay: Compound was tested for effect on liver weight after oral administration of 100 mg/kg in male rats.; format: functional; summary of the method: as §7
Rattus norvegicus [28] = assay: Compound was tested for effect on serum HDL after oral administration of 100 mg/kg in male rats; format: functional; summary of the method: as §7
Oryctolagus cuniculus [29] = assay: Tested in vivo for hypocholesterolemic activity by measuring its ability to decrease serum total cholesterol, after oral administration of 75 mg/kg body wt. per day in normolipidemic NZW rabbits; format: functional; summary of the method: as §1

CC(C)c1cc(-c2ccc(F)cc2)c(OCC(O)C[C@@H](O)CC(=O)[O-])c(C(C)C)c1.[Na+] (stereo partly drawn)
Change (Oryctolagus cuniculus [1]): -32% | Change (Canis familiaris [2]): -21% | IC50 (Oryctolagus cuniculus [3]): Very potent | IC50 [4]: 30 nM | Relative potency [5]: 300 | Relative potency [6]: 150 | Change (Canis familiaris [7]): -10% | IC50 [8]: 2.7 nM | Change (Oryctolagus cuniculus [9]): -37%

CC(C)c1cc(Sc2ccc(F)cc2)cc(-c2ccc(F)cc2)c1OCC1C[C@@H](O)CC(=O)O1 (stereo partly drawn)
IC50 (Rattus norvegicus [10]): > 10000 nM | inhibition at 10 µM (Sus scrofa [11]): 23% | Relative potency (Sus scrofa [12]): <0.1 | Change (Canis familiaris [13]): -21% | Change (Canis familiaris [14]): -9%

CC(C)c1nc(C(C)(C)C)cc(-c2ccc(F)cc2)c1/C=C/[C@@H](O)C[C@@H](O)CC(=O)[O-].[Na+]
IC50 (Oryctolagus cuniculus [15]): More potent than compound 73 | IC50 [16]: 1 nM

CC(C)c1cc(C(C)(C)C)cc(-c2ccc(F)cc2)c1OCC(O)C[C@@H](O)CC(=O)[O-].[Na+] (stereo partly drawn)
IC50 (Oryctolagus cuniculus [17]): Not Active | IC50 [4]: > 500 nM | Relative potency [5]: 2 | Relative potency [6]: < 10 | IC50 [8]: 400 nM

CC(C)c1cc(-c2ccc(F)cc2)cc(-c2ccc(F)cc2)c1OCC1C[C@@H](O)CC(=O)O1 (stereo partly drawn)
Change (Oryctolagus cuniculus [1]): -28% | Change (Canis familiaris [18]): 3% | Change (Oryctolagus cuniculus [9]): -34% | Cholesterol (Rattus norvegicus [19]): 84.5% | Relative potency (Rattus norvegicus [20]): 18

CC[C@H](C)C(=O)O[C@H]1C[C@@H](C)C=C2C=C[C@H](C)[C@H](CC[C@@H]3C[C@@H](O)CC(=O)O3)[C@H]21 [LOVASTATIN]
Change (Oryctolagus cuniculus [1]): -25% | Change (Oryctolagus cuniculus [9]): -27% | Change (Canis familiaris [21]): -20% | Cholesterol (Rattus norvegicus [19]): 14%

CC(C)c1cc(SC(C)(C)Sc2cc(-c3ccc(F)cc3)c(OC[C@H](O)C[C@@H](O)CC(=O)[O-])c(C(C)C)c2)cc(-c2ccc(F)cc2)c1OC[C@H](O)C[C@@H](O)CC(=O)[O-].[Na+].[Na+]
inhibition (Rattus norvegicus [22]): < 10% | Relative potency (Rattus norvegicus [23]): < 0.1 | Change (Rattus norvegicus [24]): -52% | IC50 [4]: > 1000 nM | Relative potency [5]: 37 | Change (Rattus norvegicus [25]): 5% | Relative potency [6]: < 5 | Change (Rattus norvegicus [26]): -23% | IC50 [8]: 10 nM | Change (Rattus norvegicus [27]): -1% | Change (Rattus norvegicus [28]): 9%

O=C([O-])C[C@H](O)CC(O)COc1c(Cl)cc(Cl)cc1C(c1ccc(F)cc1)c1ccc(F)cc1.[Na+] (stereo in doubt; 11b)
Change (Oryctolagus cuniculus [29]): -25% | IC50 [8]: 50 nM
